The results in this text go back to PubChem BioAssay AID504383 (The Scripps Research Institute Molecular Screening Center, 2011).

In all, about 2,500 compounds went through this assay and about 1,200 (48%) were called active. The set was probably picked from earlier hits. The list shows a part of the results. Values without a mark were called inactive.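 How the source made its calls: active means mean activation above the low control average plus 3 SD, as set in the primary screen (cut at about 12% in these data); inactive means the rest.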

The experiment has as its target Troponin I, cardiac muscle (Homo sapiens) + Troponin T, cardiac muscle (Homo sapiens) + Troponin C, slow skeletal and cardiac muscles (Homo sapiens) (UniProt P19429+P45379+P63316). The experiment in a line: calcium sensitizers of cardiac thin filaments – biochemical, IANBD-TnC fluorescence, triplicate, confirmation (AID 504383).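 Further: 0% = DMSO at 0.472 mM calcium and 100% = DMSO at 2.9 mM calcium.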 Conditions: IANBD-labeled cardiac RTF, Ca2+ sensitivity fluorescence; at 7.2 µM; hits give high values; scaled from EC20 to saturating calcium; tested at EC20 calcium, 0.472 mM. In outline: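 Material: labelled regulated thin filaments; Reagent: 0.472 mM calcium; Incubation: 15 min compound incubation with filaments at 25 °C; Detection: filament fluorescence intensity; Evaluation: fluorescence increase normalised to calcium controls; Benchmarks: low control EC20 calcium, high control EC100 calcium.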
As to `CC(C)C(=O)c1cc2c(cc1NC(=O)c1ccccc1)OCCO2`, the activation is 3.91%.
Consider `COC(=O)c1ccc(S(=O)(=O)N2CCC(O)CC2)n1C`, for which the activation is 30.3% (active).
The figure for `O=c1cc2oc3cc(O)c(O)cc3c(-c3ccccc3O)c-2cc1O` is 16.1% (active); for `O=C(NC1CCCCC1)c1ccccc1NC(=S)NC(=O)C1CCC1` it is 24.5% (active); for `COc1ccc(O)c(/C=N/c2nc3ccccc3n2C)c1` it is 10.8%.
The figure for `O=C(Nc1cc2c(cc1Br)OCCCO2)c1cccnc1` is 2.74%; for `Cc1nn(-c2ccccc2)c(Cl)c1C(=O)NC1CCCCC1` it is 20.7% (active).
The result for `O=c1[nH]c2c(s1)C=Nc1ccccc1N2` reads 2.27%.
For the compound `CC1(C)C([N+](=O)[O-])C(c2ccc(F)cc2)NC(c2ccc(F)cc2)C1[N+](=O)[O-]` (configuration not stated), the activation is 1.97%.
The figure for `CCN(C(=O)CN1CCCc2cc(C)ccc21)c1c(N)n(Cc2ccccc2)c(=O)[nH]c1=O` is 6.97%; for `N#CC1=C(N)Oc2ccc3ccc(O)cc3c2C1c1ccsc1` (configuration not stated) it is 31.6% (active); for `CN(C)C=Nc1c(Br)cc(Br)c2nonc12` it is 31.3% (active).
The result for `COc1ccc(NC(=O)CCN2CC(C)OC(C)C2)c(OC)c1` (configuration not stated) reads 4.53%; that for `C/C(=N/NC(=O)c1cc(C)[nH]n1)c1ccco1`, 14.3% (active); that for `CN1C(=O)/C(=C\c2ccc(N(C)C)cc2)OC1=S`, 223% (active).
The figure for `O=C(NCc1ccccc1Cl)c1ccc2nc[nH]c2c1` is 6.6%; for `CCN(CC)C(=O)C1CCC(CNS(=O)(=O)c2cccc3cccnc23)CC1` (configuration not stated) it is 0.91%.
For `CN(Cc1ccccc1)C(=O)N1CCOCC1`, the activation was 12.1% (active).
`COc1ccccc1NC(=O)COC(=O)c1cnc(C)cn1`: the activation is 101% (active).
The result for `CCCc1ccc(OCc2ccc(C(=O)NN)o2)c(OC)c1` reads 7.64%; that for `CCCOc1ccc(C2C(C(=O)/C=C/c3ccco3)=C(O)C(=O)N2CCN2CCOCC2)cc1OC` (configuration not stated), 14% (active).
In the case of `Cn1cc(C2=C(c3ccc(Cl)cc3Cl)C(=O)NC2=O)c2ccccc21`, the activation is 32.9% (active).
The result for `O=c1[nH]c2cc(C(F)(F)F)ccc2n1-c1cc(C(F)(F)F)ccc1O` reads 8.69%.
The figure for `Fc1ccc(CNC(=S)NCc2ccc(F)cc2)cc1` is 54.8% (active).
On to `CN(CC(=O)N1CCN(c2ncccn2)CC1)S(=O)(=O)c1ccc(Cl)cc1`, for which the activation was 4.61%.
The figure for `COc1ccc(/C=C/C(=O)NC(=S)Nc2ccc(C(=O)O)cc2)cc1` is 55.3% (active); for `COc1ccccc1N1CCN(C(=O)CCC(=O)O)CC1` it is 4.12%; for `CCN(c1ccccc1)S(=O)(=O)c1ccc(OC)c(NC(=O)Cn2cnc3c2c(=O)n(C)c(=O)n3C)c1` it is 18.8% (active).
With `CCOC(=O)NC1(C(F)(F)F)C(=O)NC(C)=C1C(=O)OC` (configuration not stated), the activation is 19.8% (active).
The figure for `COc1ccc(S(=O)(=O)N2CCC(C(=O)NC(C)CCc3ccccc3)CC2)cc1` (configuration not stated) is 11.2%; for `O=C(CNC(=O)C12CC3CC(CC(C3)C1)C2)OCC(=O)N1CCCCC1` it is 11.6%.
As for `O=c1[nH]c2ccc(N=Cc3c(O)ccc4cc(Br)ccc34)cc2[nH]1`, the activation is 0.37%.
The result for `O=c1ccc2c(-c3ccccc3)c3ccc(O)cc3oc-2c1` reads 88.1% (active); that for `C=C1CCN([C@@H](Cc2ccccc2)C(=O)O)S(=O)(=O)c2ccccc21`, 15.6% (active).
`Cc1[nH]c(=S)c(C#N)c(C)c1CCC#N`: the activation was 8.9%.
The result for `CC(=O)c1cccc(NC(=O)Cn2nc(-c3ccccc3Cl)ccc2=O)c1` reads 11.2%; that for `CC(=O)N(C)c1ccc(C(O)(C(F)(F)F)C(F)(F)F)cc1`, 30.4% (active); that for `Cc1ccccc1C(=O)NC(=S)NC1CC1`, 0.94%.
As to `Oc1[nH]c2ccccc2c1N=Nc1cccc(Cl)c1`, the activation was 7.29%.
With `COc1ccc2c(Cl)c(C(=O)N/N=C3\CCCC(=O)C3)sc2c1`, the activation was 47.6% (active).
The result for `COC(=O)c1ccc(CS(=O)(=O)c2ccc(F)cc2)o1` reads 1.48%.
The result for `Cc1nn(C)c(C(=O)N2CCc3ccccc32)c1Br` reads 66.9% (active); that for `O=C1/C(=C/C=C/c2ccccc2)Oc2c1ccc(O)c2CN1CCN(CCO)CC1`, 126% (active).
The result for `CN(C)c1ccc(/C=C/c2ccc3ccccc3n2)cc1` reads 14.9% (active).
Consider `COc1ccc(NC(=O)CC2C(=O)N(Cc3ccco3)C(=S)N2C(C)C)cc1` (configuration not stated), for which the activation is 41.6% (active).
The result for `COC1=C/C(=C/c2c(N)n3c(nc2=O)sc2cc(S(C)(=O)=O)ccc23)C=CC1=O` reads 10.2%; that for `O=C(NC1CCCCC1)c1cc2nc3c(c(C(F)(F)F)n2n1)CCCC3`, 29.3% (active); that for `CS(=O)(=O)Nc1nc2n(n1)C(c1ccccc1)C=C(c1ccc(Br)cc1)N2` (configuration not stated), 35.8% (active).
The result for `Cn1c(NC(=O)C[n+]2cc(-c3ccc(Cl)cc3)n3c2CCC3)cc(=O)n(C)c1=O` reads 5.8%.
The figure for `CCN(C(=O)CSc1nnc(COc2ccccc2F)n1N)c1c(N)n(Cc2ccccc2)c(=O)[nH]c1=O` is 1020% (active).
Regarding `CC(=O)Nc1cccc(NC(=O)CSc2nnc(Cc3cccn3C)n2CCc2ccccc2)c1`, the activation is 2.51%.
The figure for `c1ccc(-c2cnn3c(-c4ccccc4)c(-c4ccccc4)nc3n2)cc1` is 3.13%.
The figure for `CC(C)CC[C@@H](O)[C@](C)(O)C1CC[C@@]2(O)C3=CC(=O)[C@@H]4C[C@@H](O)[C@@H](O)C[C@]4(C)C3CC[C@]12C` (some centres not stated) is 279% (active); for `CC(C)C(C(=O)O)N1C(=O)/C(=C/c2cccn2C)SC1=S` (configuration not stated) it is 21.6% (active); for `COc1ccc(-n2c(O)c(/C=N/NS(=O)(=O)c3cc(C)ccc3C)c3ccccc3c2=O)cc1OC` it is 10.9%.
The result for `CC(C)NC(=S)N/N=C/c1sc(N2CCCCC2)nc1-c1cccs1` reads 11.2%.
Regarding `CCN(CC)c1ccc2c(Cl)c(Br)c(=O)oc2c1`, the activation was 8.56%.
The figure for `COc1cccc2c1C(=O)c1c(O)c3c(c(O)c1C2=O)C[C@@](O)(C(=O)CO)C[C@@H]3OC1CC(N)C(O)C(C)O1` (some centres not stated) is 9.17%.
The figure for `CN1CC=C2C(C#N)=C(N)C(C#N)(C#N)C(Cc3ccccc3)C2C1` (configuration not stated) is 12.3% (active); for `CCc1ccc(/C=C2/C(=O)N(C)C(=S)N2CC(=O)OC)s1` it is 11.7% (active); for `COc1ccc(-c2csc(N3CCN(c4cc5c(cc4Cl)nc(-c4ccncc4)n5CCOCCO)CC3)n2)cc1` it is 2.85%.
The figure for `CCOC(=O)N1CCC(NC(=O)c2cnn3c2NC(c2ccco2)CC3C(F)(F)F)CC1` (configuration not stated) is 18% (active); for `CCOC(=O)/C(C#N)=C\C=C1C=CN(C)C=C1` it is 8.19%; for `O=c1oc2ccccc2cc1-c1nc(-c2cccs2)cs1` it is 7.53%.
As to `Nc1ccc2nc3c(=O)[nH]c(=S)[nH]c3nc2c1`, the activation was 28.7% (active).
The figure for `Cc1nn(Cc2c(F)c(F)c(F)c(F)c2F)c(C)c1NC(=O)c1nn(C)c(C)c1Br` is 9.42%; for `O=C([O-])c1ccccc1-[n+]1c(-c2ccccc2)cc(-c2ccccc2)cc1-c1ccccc1` it is 7.07%.
Take `CCCCN(Cc1ccccc1)S(=O)(=O)c1ccc2c(c1)n(C)c(=O)c(=O)n2C`: the activation is 2.32%.
For the compound `CC(=O)c1ccc2c(c1)c(C#N)c1ccccc1[n+]2[O-]`, the activation is 174% (active).
The figure for `Cc1cc(C)c[n+](-c2[nH]c(=O)sc2/C=N/NC([S-])=Nc2ccccc2)c1` is -0.42%; for `CCN1/C(=C2\SC(=S)N(Cc3ccccc3)C2=O)Sc2ccccc21` it is -1.47%.
Turning to `C(=N\c1nc2ccccc2n1CCN1CCOCC1)/c1cccs1`, the activation was 2.67%.
The figure for `Cc1cccc2cc3c(N)c(C(=O)N4CCCc5ccccc54)sc3nc12` is 6.58%.
The figure for `O=c1nc2c(O)cccn2c2c1c(=O)[nH]c1ccccc12` is 11.7% (active).
Regarding `Cc1ccc2c(CN3CCCc4ccccc43)cc(=O)oc2c1C`, the activation is -0.53%.
The result for `O=C(Nc1nccs1)C1CCN(S(=O)(=O)c2ccccc2)CC1` reads 1030% (active); that for `CCOc1ccc(C2OC34CCCCC3C(C#N)(C#N)C2(C#N)C(=N)O4)cc1OC` (configuration not stated), 7.44%.
For the compound `O=C1c2ccccc2C(=O)N1c1ccc(Cc2ccncc2)cc1`, the activation was 18.1% (active).
For `COc1ccc(C(=O)/C=C/c2cn(CC(O)CN3CCOCC3)c3ccccc23)cc1` (configuration not stated), the activation was 21.6% (active).
In the case of `COc1cc(/C=C2/SC(=S)N(Cc3ccccc3)C2=O)cc(Cl)c1O`, the activation is 5470% (active).
The figure for `Cc1ccc(CCC(=O)Nc2cc(Cl)ccc2Cl)o1` is 7.16%; for `CN(C)c1ccc(/C=C/c2nc3ccccc3c(=O)n2CCO)cc1` it is 398% (active).
The result for `O=C(CSc1ccc(Cl)cc1)Nc1nnc(-c2cccc([N+](=O)[O-])c2)s1` reads -1.31%; that for `CCN(CC)c1ccc(/C=C(/C#N)c2nc3ccccc3[nH]2)c(OC(C)C)c1`, 127% (active); that for `O=C(O)CCNc1cc(N2CCN(C(=O)c3ccco3)CC2)c2noc3c2c1C(=O)c1ccccc1-3`, 3.54%.
The figure for `Fc1ccc(-c2nc3ccncc3[nH]2)cc1` is 13% (active).
For `COc1cccc(C2C=C(c3ccc(Br)s3)Nc3ncnn32)c1OC` (configuration not stated), the activation was 5.02%.
The figure for `COc1ccc(/C=N/NC(=O)Cn2c(Cc3ccc(OC)c(OC)c3)nc3ccccc32)cc1` is 15% (active).
As to `O=C(c1ccccc1C(=O)N1CCN(c2ccccc2)CC1)N1CCN(c2ccccc2)CC1`, the activation was 0.49%.
Consider `O=C(NN=Cc1c(O)ccc2ccccc12)c1ccncc1`, for which the activation was 9.86%.
The figure for `O=C1NC(c2cccc([N+](=O)[O-])c2)Oc2ccccc21` (configuration not stated) is 10.3%; for `O=[N+]([O-])c1ccc(N/N=C\c2ccccc2OCc2ccccc2)cc1` it is 19.2% (active).
